This sample holds only a part of the variants without activity.
B1: tRNA (parent)
chain: GUUCCGUUGGCGUAAUGGUAACGCGUCUCCCUCCUAAGGAGAAGACUGCGGGUUCGAGUCCCGUACGGAACG

Variants of: B1
Assay: yeast fitness relative to wild type (ratio to wild type); higher = fitter; tRNA-Arg(CCU), competitive growth, 37 C, YPD
Procedure, shortened: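 Genotype frequency changes were the basis for Darwinian fitness relative to wild type. The frequencies came from 100-nucleotide paired-end sequencing of gene amplicons from the start population and each end population of pooled yeast strains with tRNA-Arg(CCU) gene variants at the native locus. Competition ran in YPD at 37°C for 24 hours in six replicates, genotypes needed ≥ 100 starting reads, and estimates < 0.5 were set to 0.5.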

| Variant | yeast fitness |
| --- | --- |
| C11G G12A C31G U59G A65G | ≤ 0.5 |
| C11G G12A C61G G68A | 0.556 |
| C11G G12C A40G U47C G50C | 0.897 |
| C11G G12C C60G | ≤ 0.5 |
| C11G G12C G23C A40G | ≤ 0.5 |
| C11G G12C U54A C60A A69C | 0.557 |
| C11G G17A C24U C29G | 0.6 |
| C11G G17C A40G | ≤ 0.5 |
| C11G G17C U35C C49U C66U | ≤ 0.5 |
| C11G G18A C24U G58A A70G | ≤ 0.5 |
| C11G G18A G23A | ≤ 0.5 |
| C11G G18C C27A C66U | 0.636 |
| C11G G18C C49A A70C | ≤ 0.5 |
| C11G G18C U26C C31G C46U C55U | ≤ 0.5 |
| C11G G18C U26C C31G C46U C60G C61G A65C | 0.61 |
| C11G G18U C22U G39C C49G A57U A69U | ≤ 0.5 |
| C11G G23A C34G | ≤ 0.5 |
| C11G G23C | 1.07 |
| C11G G23C A36G A37G | 0.774 |
| C11G G23C C49A C66G | ≤ 0.5 |
| C11G G23C C49U G56A G63A | ≤ 0.5 |
| C11G G23C G25A | 0.977 |
| C11G G25A A36U | 0.615 |
| C11G G25A A36U C60U | ≤ 0.5 |

| Variant | yeast fitness |
| --- | --- |
| C11G G25A A37U | 0.573 |
| C11G G25A C29U C34U | ≤ 0.5 |
| C11G G25A C34G | ≤ 0.5 |
| C11G G25A C62U | ≤ 0.5 |
| C11G G25A U32C G50A G51U U59A U64A | 0.628 |
| C11G G38C C49A | 0.583 |
| C11G G39A | 0.63 |
| C11G G39C C61U | ≤ 0.5 |
| C11G G39C U47C C60A C61G | ≤ 0.5 |
| C11G G39C U47C C60A C61G A69U | 0.528 |
| C11G G41A A69U | ≤ 0.5 |
| C11G G44C | 0.639 |
| C11G G44C C66A | 0.614 |
| C11G G48A A69U | ≤ 0.5 |
| C11G G48C | 0.687 |
| C11G G48C G51C U53C A57U C66U | ≤ 0.5 |
| C11G G50A | 0.716 |
| C11G G50C | 0.597 |
| C11G G51A C60U | 0.79 |
| C11G G51C | 0.58 |
| C11G G52C U54C A57U | ≤ 0.5 |
| C11G G56C | 0.627 |
| C11G G58A | 0.722 |
| C11G G68C | 0.597 |

| Variant | yeast fitness |
| --- | --- |
| C11G U13A U16G U26A A65G | ≤ 0.5 |
| C11G U13A U16G U26A C66U | ≤ 0.5 |
| C11G U13C A37U | ≤ 0.5 |
| C11G U13G A20C C27G C29A | ≤ 0.5 |
| C11G U13G A21G | 0.785 |
| C11G U13G A69C | 0.531 |
| C11G U13G C30U U32A A37G A40U A57U | ≤ 0.5 |
| C11G U13G C33G G41A G63A A69C | ≤ 0.5 |
| C11G U13G C62G | ≤ 0.5 |
| C11G U13G G23C C34U U59C C66U | ≤ 0.5 |
| C11G U16A C24U | ≤ 0.5 |
| C11G U16A C29U U53C C62G | ≤ 0.5 |
| C11G U16A C30A A69U | ≤ 0.5 |
| C11G U16A C60A | ≤ 0.5 |
| C11G U16A G23C C30U C34U A69U | 0.844 |
| C11G U16A G23C C30U C34U G67U | 0.537 |
| C11G U16A U26A C34U C55G | ≤ 0.5 |
| C11G U16A U28C C29U G39A U59G G67U | ≤ 0.5 |
| C11G U16C A21U | ≤ 0.5 |
| C11G U16C A21U C30G G50C | ≤ 0.5 |
| C11G U16C C24U U28C | ≤ 0.5 |
| C11G U16G G38C G68A | ≤ 0.5 |
| C11G U16G U35A G41C | ≤ 0.5 |
| C11G U19A A21G C27U G39C | ≤ 0.5 |

| Variant | yeast fitness |
| --- | --- |
| C11G U19A C22G G68C | ≤ 0.5 |
| C11G U19A C34G C49G | ≤ 0.5 |
| C11G U19C A45U | ≤ 0.5 |
| C11G U19C C27G U28G | ≤ 0.5 |
| C11G U19G | 0.577 |
| C11G U19G A45C | ≤ 0.5 |
| C11G U26A C30U G48A U54A C55G A65U | 0.664 |
| C11G U26A U53A | ≤ 0.5 |
| C11G U26A U54C | ≤ 0.5 |
| C11G U26C | 0.569 |
| C11G U26C A45C A57C U59G | ≤ 0.5 |
| C11G U26C C61U C62G | 0.62 |
| C11G U28A G39A | ≤ 0.5 |
| C11G U28A G39A G48A G67A | ≤ 0.5 |
| C11G U28A G68A | ≤ 0.5 |
| C11G U28C | 0.653 |
| C11G U28C C60A G67A | 0.567 |
| C11G U28C G39A C60A G67A | ≤ 0.5 |
| C11G U32A C46U | 0.598 |
| C11G U32G C33U A37U | ≤ 0.5 |
| C11G U35A | 0.528 |
| C11G U35A C66G | ≤ 0.5 |
| C11G U35A G68C | ≤ 0.5 |
| C11G U47A C61G | ≤ 0.5 |

| Variant | yeast fitness |
| --- | --- |
| C11G U47A G68C | ≤ 0.5 |
| C11G U59A | 0.641 |
| C11U | 1.01 |
| C11U A14C | 0.745 |
| C11U A14C A15G U26A C34A G63A | ≤ 0.5 |
| C11U A14C A37C | 0.544 |
| C11U A14C A40C G44C C55G | ≤ 0.5 |
| C11U A14C U54A | ≤ 0.5 |
| C11U A14G | 0.865 |
| C11U A14G A37C | 0.737 |
| C11U A14G C24G | ≤ 0.5 |
| C11U A14G C24G C27U G41A A42C G67C | ≤ 0.5 |
| C11U A14G C27G C31U G68C | ≤ 0.5 |
| C11U A14G C46A G51A | 0.615 |
| C11U A14G G51C A69U | ≤ 0.5 |
| C11U A14G U35C C60G | ≤ 0.5 |
| C11U A14U A40G A42C | ≤ 0.5 |
| C11U A14U C24G G44A C49U G67U | ≤ 0.5 |
| C11U A14U C27U A40G | ≤ 0.5 |
| C11U A14U U28A C33U | 0.535 |
| C11U A15C A21G C24G U28A C61U | ≤ 0.5 |
| C11U A15C A21U C24A C33A C66A | ≤ 0.5 |
| C11U A15C A70U | 0.586 |
| C11U A15C C27A G39C | ≤ 0.5 |

| Variant | yeast fitness |
| --- | --- |
| C11U A15C C27A G39C G63U U64A | ≤ 0.5 |
| C11U A15C C27A G39C G67U | ≤ 0.5 |
| C11U A15C C27G C30U C46A | ≤ 0.5 |
| C11U A15C C30U A42C | ≤ 0.5 |
| C11U A15C G56A | 0.57 |
| C11U A15G A43U | 0.666 |
| C11U A15G A69C | 0.75 |
| C11U A15G C27G | 0.544 |
| C11U A15G C27G A45U | ≤ 0.5 |
| C11U A15G C27G G56C | ≤ 0.5 |
| C11U A15G C46U | 0.961 |
| C11U A15G G63C C66U | ≤ 0.5 |
| C11U A15G U32A C49A G56C | ≤ 0.5 |
| C11U A15U | 0.757 |
| C11U A15U C22U | 0.507 |
| C11U A15U C22U G67A | ≤ 0.5 |
| C11U A15U C27G | 0.529 |
| C11U A15U C27G A40C | ≤ 0.5 |
| C11U A15U C31A U32A A57G G67A | ≤ 0.5 |
| C11U A15U C33A | ≤ 0.5 |
| C11U A15U C34A | 0.588 |
| C11U A15U G38A | ≤ 0.5 |
| C11U A15U G51A G56C | ≤ 0.5 |
| C11U A15U G52A C61G | ≤ 0.5 |

| Variant | yeast fitness |
| --- | --- |
| C11U A15U U19G A20G G67C | ≤ 0.5 |
| C11U A15U U26C C49A | ≤ 0.5 |
| C11U A20C C22G A65G A70C | ≤ 0.5 |
| C11U A20C C29A C31U U32C A65C | ≤ 0.5 |
| C11U A20C C29G A42G G56C G58A | ≤ 0.5 |
| C11U A20C G25C C27A A37U | ≤ 0.5 |
| C11U A20C U47G | ≤ 0.5 |
| C11U A20G C22A G23C U28G A43G A57G | ≤ 0.5 |
| C11U A20G U35A | ≤ 0.5 |
| C11U A20G U59A | 0.514 |
| C11U A20U A36G C55G | ≤ 0.5 |
| C11U A20U C24U C29A | ≤ 0.5 |
| C11U A20U G39A G63A A70U | ≤ 0.5 |
| C11U A20U G68A A70C | 0.515 |
| C11U A20U U32A G39A A65C | ≤ 0.5 |
| C11U A21C A42C A69C | ≤ 0.5 |
| C11U A21C A43G | ≤ 0.5 |
| C11U A21G | 0.922 |
| C11U A21G A37U A40G G41A | ≤ 0.5 |
| C11U A21G A70C | 0.818 |
| C11U A21G C55G | 0.566 |
| C11U A21G C62U | 0.648 |
| C11U A21G U35C | 0.538 |

Reference: the RNAGym collection of RNA variant scans (doi:10.1126/science.aae0568)
